Bioassay records: PubChem, Broad Institute
Rows were chosen to be rich in hits. Some 3.6% of all compounds tested hit in one or more screens of this group.
MITF act = activators of MITF-driven TRPM1 promoter activity in SK-MEL-5 cells | SK-MEL-5 TRPM1-promoter luciferase, 24 h; % of positive control, neutral wells = 0 | activation, % at 12.5 µM | 300,000 tested, 0.75% active;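 active means mean activation of at least 80% with every replicate also reaching 80%; inconclusive means mean reaches 80% but some replicate falls short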
SR-BI uptake up = activators of SR-BI mediated HDL lipid uptake; activation, % at 12.5 µM; CHO ldlA[mSR-BI] cells, DiI-HDL uptake fluorescence, 3 h; 100 = double the neutral-control signal; 320,000 tested, 0.096% active; AID 504775;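 active means mean replicate activation of at least 60% and every replicate at or above 60%; inconclusive means mean or all-replicate condition met, but not both; inactive means mean below 60% and not all replicates reaching 60%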
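Assay system: CHO ldlA[mSR-BI] cells, LDL receptor-null, SR-BI overexpressing; medium: Ham's F12 with 0.5% BSA, HEPES 25 mM, pH 7.4; also added: DiI-HDL 10 µg/mL; timing: 3 h uptake period with compound, 37 °C; signal: DiI fluorescence, bottom read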
SR-BI HDL uptake = inhibitors of mouse SR-BI mediated HDL lipid uptake; Q61009; ldlA[mSR-BI] CHO cells, DiI-HDL uptake fluorescence, 3 h; inhibition, % at 12.5 µM; 320,000 tested, 0.96% active;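 active means mean replicate inhibition of at least 70% and a set share of replicates each scoring 70 or more; inconclusive means meets just one of the two criteria; inactive means fails both criteria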
Target sequence (Q61009 whole entry, looked up): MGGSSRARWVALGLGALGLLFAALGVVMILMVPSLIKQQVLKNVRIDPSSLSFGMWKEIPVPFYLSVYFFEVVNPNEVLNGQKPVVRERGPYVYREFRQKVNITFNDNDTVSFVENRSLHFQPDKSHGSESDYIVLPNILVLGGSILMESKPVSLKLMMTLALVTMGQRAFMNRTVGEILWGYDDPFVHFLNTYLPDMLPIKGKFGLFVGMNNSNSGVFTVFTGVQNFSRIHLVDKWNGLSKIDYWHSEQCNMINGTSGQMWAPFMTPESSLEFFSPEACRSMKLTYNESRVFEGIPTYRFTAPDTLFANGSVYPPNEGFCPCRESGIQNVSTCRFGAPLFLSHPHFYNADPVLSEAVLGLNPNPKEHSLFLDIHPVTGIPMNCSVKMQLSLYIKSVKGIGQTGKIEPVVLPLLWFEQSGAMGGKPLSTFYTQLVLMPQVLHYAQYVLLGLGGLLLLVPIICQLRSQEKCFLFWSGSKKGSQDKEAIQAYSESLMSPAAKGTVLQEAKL
HSF-1 act = increases HSF-1 driven luciferase reporter signal. NIH3T3-HGL HSF-1 luciferase reporter, MG132, 8 h; 100% = twice DMSO control signal. activation, % at 9 µM. 300,000 tested, 1.7% active;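 active means mean replicate activation of at least 50% with a set share of replicates each reaching 50%; inconclusive means only one of those two conditions met; inactive means mean below 50% and too few replicates reaching it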
Wnt bcat act = Wnt/beta-catenin pathway activation; Wnt/beta-catenin reporter cell assay, activator, plate reader; activation, % at 9.35 µM; 300,000 tested, 1.2% active; AID 743398; in the data active means activation above about 30%, passing the limit was not always enough; inconclusive means no clear call, values can overlap the other calls
Each line names hits and unclear results; the compound was inactive in the other large screens.

CCOC(=O)CCCCCC(=O)Nc1ccc2c(c1)C(=O)N([C@H](C)CO)C[C@@H](C)[C@@H](CN(C)S(=O)(=O)c1ccc(C)cc1)OCCCC[C@H](C)O2	none (no result: MITF act, SR-BI uptake up, SR-BI HDL uptake, HSF-1 act)
COc1cccc(C(=O)COC(=O)C(C)N2C(=O)c3ccccc3C2=O)c1 (stereo not given)	none (no result: Wnt bcat act)
O=[N+]([O-])c1ccc(OC2OCC(O)C(O)C2O)cc1 (stereo not given)	none (no result: MITF act, SR-BI uptake up, SR-BI HDL uptake, HSF-1 act)
CCCCN1CC(COC)Oc2cccc(F)c2S1(=O)=O (stereo not given)	none (no result: HSF-1 act)
COc1ccc(OC)c2sc(NC(=O)c3ccc(Cl)s3)nc12	SR-BI HDL uptake 87.2 (no result: MITF act)
OCc1cc(Br)ccc1OCc1nc2ccccc2s1	HSF-1 act 71.2 (no result: SR-BI uptake up, SR-BI HDL uptake, Wnt bcat act)
COc1ccc2[nH]cc(CCNC(=O)/C=C/[C@H]3O[C@@H](n4cc(C)c(=O)[nH]c4=O)C[C@@H]3O)c2c1	none (no result: MITF act, SR-BI uptake up, SR-BI HDL uptake, HSF-1 act)
Cc1cccnc1NC(=O)c1cc2ccccc2oc1=O	Wnt bcat act 47
NC(=O)c1c(NC(=O)c2cccnc2)sc2c1CCCC2	none
COc1ccc(C2=NOC(C(=O)N3CCCc4ccccc43)C2)cc1 (stereo not given)	none (no result: Wnt bcat act)
O=C(O)c1cc([N+](=O)[O-])ccc1N1CCCCC1	none
COc1ccc(C(=O)Cc2cc3ccccc3oc2=O)cc1	MITF act 121, HSF-1 act 56
CCC(Sc1nc2n[nH]c(C)c2c(=N)n1-c1ccc(C)c(Cl)c1)C(=O)N1CCOCC1 (stereo not given)	HSF-1 act 56 (no result: SR-BI uptake up, SR-BI HDL uptake)
CCOc1ccc(/C=C/[N+](=O)[O-])c2ccccc12	HSF-1 act 76 (no result: MITF act, Wnt bcat act)
CN(C)c1ccc(N/C=C/C(=O)C(C)(C)C)cc1	none (no result: Wnt bcat act)
C[C@H]1C(=O)N(C)CCN1C(=O)c1ccc(OC2CCN(CCc3ccccc3)CC2)cc1	none (no result: MITF act, SR-BI uptake up, SR-BI HDL uptake, HSF-1 act)
COc1ccc(C(c2c(C)[nH]n(-c3ccccc3)c2=O)c2c(C)[nH]n(-c3ccccc3)c2=O)cc1OC	HSF-1 act 70.5
Cn1c(N)c(C(C[N+](=O)[O-])c2c(F)cccc2Cl)c(=O)n(C)c1=O (stereo not given)	none
O=C(NCc1cccnc1)c1cc2nc(-c3ccc4c(c3)OCO4)cc(C(F)(F)F)n2n1	none (no result: SR-BI uptake up, SR-BI HDL uptake)
COc1cc(C(=O)NCC2CCCO2)ccc1OCc1ccc(Cl)cc1 (stereo not given)	none (no result: HSF-1 act)
CSc1ccc(CCNC(=O)c2nn(C)c3c2CS(=O)(=O)c2ccccc2-3)cc1	HSF-1 act 51.1
COCCNC(=O)c1cc2sc3ccccc3c2s1	Wnt bcat act 46 (no result: MITF act)
CNC(=S)N/N=C/c1ccc(N(C)C)cc1	Wnt bcat act 48 (no result: MITF act)
COc1ccc(OC)c2c1sc(=NC(=O)c1cccc(N3C(=O)CCC3=O)c1)n2C	SR-BI HDL uptake 77
Cc1cc(NC(=O)CSc2ccc(-c3nc4cc(C)c(C)cc4[nH]3)cn2)no1	none (no result: Wnt bcat act)
c1cc(-c2noc(CCC3CCCC3)n2)ccn1	none (no result: Wnt bcat act)
CCOC(=O)c1c(-c2ccc(-c3ccccc3)cc2)csc1NC(=O)c1cccc(N2C(=O)CCC2=O)c1	SR-BI HDL uptake 71.9 (no result: Wnt bcat act)
COc1c(C(=O)NNC(=O)c2ccccc2Cl)csc1Br	Wnt bcat act 41 (no result: MITF act)
COc1cc(Cl)ccc1OCc1cc(C(=O)N2CCN(C)C(=O)[C@@H]2C)no1	Wnt bcat act 43 (no result: MITF act, SR-BI uptake up, SR-BI HDL uptake, HSF-1 act)
O=C(NC(=S)Nc1ccc(Br)cn1)c1cccs1	Wnt bcat act 59
CSc1ccccc1OCc1cc(C(=O)N2CCN(C)C(c3ccccc3)C2)no1 (stereo not given)	none
COc1ccc(-c2nn(-c3ccccc3)cc2/C=N/NS(=O)(=O)c2ccccc2)cc1	none (no result: Wnt bcat act)
Cc1ccc(OC2CCN(C(=O)[C@@H](Cc3ccccc3)NC(=O)[C@H]3O[C@@H](n4ccc(=O)[nH]c4=O)[C@H](O)[C@@H]3O)CC2)cc1	none (no result: MITF act, SR-BI uptake up, SR-BI HDL uptake, HSF-1 act)
Cc1ccccc1-c1csc(C(C)(O)c2ccc(F)c(F)c2)n1 (stereo not given)	none (no result: MITF act, SR-BI uptake up, SR-BI HDL uptake, HSF-1 act)
S=C1SC2(CCCCCC2)NC2=C1CCCCC2	none (no result: MITF act, SR-BI uptake up, SR-BI HDL uptake, HSF-1 act)
COc1ccc(OCCN2C(=O)c3cccc(N)c3C2=O)cc1	MITF act 87.7, HSF-1 act 59.2 (no result: SR-BI uptake up, SR-BI HDL uptake)
O=C(NCc1ccco1)Nc1c(Cl)cc(Cl)cc1Cl	none (no result: MITF act, SR-BI uptake up, SR-BI HDL uptake, HSF-1 act)
Cc1ccc(C)c(OCc2cc(C(=O)N3C[C@@H](C)O[C@@H](C)C3)no2)c1	MITF act 125.3, Wnt bcat act 37.4
CCOC(=O)C1=CCN(S(=O)(=O)c2ccccc2Cl)C1c1ccc(Cl)cc1 (stereo not given)	none (no result: MITF act, SR-BI uptake up, SR-BI HDL uptake, HSF-1 act)
COc1ccc(Cn2c(/C=C/c3ccccc3)nc3ccccc32)cc1	MITF act 86.6, HSF-1 act inconclusive, Wnt bcat act 84.0
O=C(N/N=C/c1ccc(F)cc1)c1ccccc1	Wnt bcat act 34
O=C(C=C=Nc1ccccc1)C(=O)N=C=Cc1ccccc1	HSF-1 act 224
CN1C2CCC1/C(=C\c1ccccc1F)C(=O)/C2=C/c1ccccc1F	HSF-1 act 106
Nc1ccc(C(=O)Nc2ccccc2C(=O)O)cc1	SR-BI uptake up 84.8 (no result: MITF act)
Cc1cc(C(=O)Nc2ccc(Br)cn2)sc1C	Wnt bcat act 54.2 (no result: MITF act, HSF-1 act)
CCN(C(=O)COC(=O)c1ccccc1NCc1ccco1)c1c(N)n(Cc2ccccc2)c(=O)[nH]c1=O	SR-BI HDL uptake 73 (no result: HSF-1 act)
COc1cc(/C=N/N2CCN(C3c4ccccc4-c4ccccc43)CC2)cc(OC)c1OC	HSF-1 act 103
COc1ccc(-c2cc(C(=O)Nc3cc(Cl)ccc3O)no2)cc1	MITF act 113
Cc1cccc(CSc2cn(CC(=O)N3CCOCC3)c3ccccc23)c1	HSF-1 act 76
COc1cccc(C(c2nnnn2C2CCCC2)N2CCN(C/C=C/c3ccccc3)CC2)c1OC (stereo not given)	none (no result: MITF act, SR-BI uptake up, SR-BI HDL uptake, HSF-1 act)
CCOc1ccc(S(=O)(=O)N2CCN(C(=O)CN3C(=O)NC(C)(C)C3=O)CC2)cc1	Wnt bcat act 47 (no result: HSF-1 act)
Cc1ccc(NC2=C(N3CCCCC3)C(=O)c3ccccc3C2=O)cc1	SR-BI HDL uptake 73 (no result: Wnt bcat act)
Clc1ccc2nc(CSc3nnc4ccccn34)cn2c1	HSF-1 act 68.1 (no result: Wnt bcat act)
CCN(CCn1cccn1)C(=O)c1cc(COc2ccccc2SC)on1	none
O=C(N/N=C/c1ccc([N+](=O)[O-])o1)c1cc(-c2ccc(-c3ccccc3)cc2)nc2ccccc12	SR-BI HDL uptake 118
Cc1cccc(C(C#N)c2ccc(Cl)nn2)c1 (stereo not given)	HSF-1 act 74
CC(C)NC(=O)C1C(c2ccc(C(F)(F)F)cc2)=Nc2ccccc2N1C(=O)c1cccc(C(F)(F)F)c1 (stereo not given)	none (no result: MITF act, SR-BI uptake up, SR-BI HDL uptake, HSF-1 act)
Cc1cccc(C(=O)NCC(=O)OCC(=O)N2CCc3ccccc32)c1	none
CSc1cccc(NC(=O)N2CCc3ccc(NC(=O)c4ccccn4)cc3C2)c1	SR-BI HDL uptake 76.0
C[C@H]1CN([C@@H](C)CO)C(=O)c2cc(-c3cccc(F)c3)cnc2O[C@H]1CN(C)C(=O)c1cnccn1	none (no result: MITF act, SR-BI uptake up, SR-BI HDL uptake, HSF-1 act)
Cc1ccc(OCc2cc(C(=O)NCC3COCCO3)no2)cc1C (stereo not given)	none
